# Compounds with a hit are over-represented: about 4.7% of the library has one in this group of screens.
# IMP-1 inhibitor = blocks Pseudomonas aeruginosa IMP-1 metallo-beta-lactamase; purified IMP-1, nitrocefin hydrolysis, epi-absorbance fluorescence; inhibition, % at 5.6 µM; 290,000 compounds, 0.45% hits;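 active = inhibition above the mean plus 3 SD of all compounds in the same screening run, cut at about 4.5% in these data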;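 also: 0% = IMP-1 with DMSO and 100% = DMSO wells lacking enzyme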
#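 Test system: recombinant IMP-1 enzyme, purified / Medium: HEPES buffer pH 7.1 with ZnSO4 and Brij 35 / Doses: single dose, 5.6 µM / Times: 25 °C, 15 min preincubation, 25 min reaction / Detection: Epi-absorbance via hydrolysed-nitrocefin quenching of white-plate fluorescence, 480/530 nm, EDTA stop / Evaluation: percent inhibition from optical density relative to buffer-blank wells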
# Mdm2 MdmX PPI = disrupts the human Mdm2-MdmX interaction; 330,000 compounds, 3% hits; SaOS-2 split-luciferase Mdm2/MdmX complementation, luminescence; AID 485346; inhibition, % at 8 µM;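 active = inhibition of at least 50% at 8 µM in the primary screen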
# Target sequence (O15151 whole entry, looked up): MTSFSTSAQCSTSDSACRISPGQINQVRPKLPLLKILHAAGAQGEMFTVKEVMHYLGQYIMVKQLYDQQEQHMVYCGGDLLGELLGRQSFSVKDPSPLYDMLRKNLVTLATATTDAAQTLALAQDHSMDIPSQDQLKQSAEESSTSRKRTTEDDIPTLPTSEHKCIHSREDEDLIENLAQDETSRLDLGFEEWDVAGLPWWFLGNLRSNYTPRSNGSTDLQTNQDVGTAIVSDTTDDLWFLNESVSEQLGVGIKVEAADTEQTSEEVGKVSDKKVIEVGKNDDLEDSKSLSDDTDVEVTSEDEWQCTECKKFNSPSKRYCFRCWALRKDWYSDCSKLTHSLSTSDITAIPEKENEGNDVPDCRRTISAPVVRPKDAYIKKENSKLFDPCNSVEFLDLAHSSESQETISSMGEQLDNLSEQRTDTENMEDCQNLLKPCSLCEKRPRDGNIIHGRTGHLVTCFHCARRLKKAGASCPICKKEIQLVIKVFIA
# Target sequence (Q00987 whole entry, looked up): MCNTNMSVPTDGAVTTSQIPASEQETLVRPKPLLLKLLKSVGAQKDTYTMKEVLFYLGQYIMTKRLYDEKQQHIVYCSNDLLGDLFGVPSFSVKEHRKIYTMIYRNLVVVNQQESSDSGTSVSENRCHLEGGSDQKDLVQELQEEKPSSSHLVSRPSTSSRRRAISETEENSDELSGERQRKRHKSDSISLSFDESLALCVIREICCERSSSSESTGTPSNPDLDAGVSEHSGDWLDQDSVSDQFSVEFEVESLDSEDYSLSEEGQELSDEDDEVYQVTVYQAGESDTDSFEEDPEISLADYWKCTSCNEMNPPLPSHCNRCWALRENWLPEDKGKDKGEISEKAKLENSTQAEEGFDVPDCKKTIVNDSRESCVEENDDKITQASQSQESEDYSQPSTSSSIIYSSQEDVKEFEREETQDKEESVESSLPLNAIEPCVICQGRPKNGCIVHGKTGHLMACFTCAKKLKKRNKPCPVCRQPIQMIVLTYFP
# VIM-2 inhibitor = inhibitors of Pseudomonas aeruginosa VIM-2 metallo-beta-lactamase; purified VIM-2, nitrocefin hydrolysis, epi-absorbance fluorescence; inhibition, % at 5.6 µM; 290,000 compounds, 0.89% hits;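 active = inhibition above the mean of all tested compounds plus 3 SD, cutoff set per screening run, cut at about 7.5% in these data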;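 also: red hydrolysis product quenches plate fluorescence so inhibitors raise well fluorescence; 0% = enzyme with DMSO and 100% = DMSO without enzyme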
# aSyn UTR inh = MLPCN primary screen, SNCA 5' untranslated region. alpha-synuclein 5'UTR reporter, inhibitor activity. inhibition, % (tested at 7.5 µM). 300,000 compounds, 0.82% hits. AID 1813; in the data active = inhibition above about 60%;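 also: H4 neuroglioblastoma cells stably carrying SNCA 5'UTR luciferase fusion; 0% = DMSO wells and 100% = positive control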
# Jurkat NFkB inh = inhibitors of the PMA/ionomycin-induced NF-kB reporter in Jurkat cells; 330,000 compounds, 0.53% hits; inhibition, % at 4 µM; PMA/ionomycin-induced NF-kB luciferase reporter, luminescence; in the data active = inhibition above about 50%
# 697 NFkB inh = inhibitors of the PMA/ionomycin-induced NF-kB reporter in 697 B cells | 697 B-cell NF-kB luciferase reporter, 16 h | inhibition, % at 4 µM | 330,000 compounds, 0.33% hits | AID 435022; in the data active = inhibition above about 35%
# Mdm2-MdmX conf = human Mdm2/MdmX binding inhibition, confirmed; shares compounds with Mdm2 MdmX PPI; 10,000 compounds, 55% hits; luminescent assay; inhibition, % at 8 µM; in the data active = inhibition above about 40%
# FLuc counter = full-length luciferase inhibition in Mdm2/MdmX counter-screen; shares compounds with Mdm2 MdmX PPI; SaOS-2 full-length luciferase counterscreen, luminescence; inhibition, % at 8 µM; 6,200 compounds, 77% hits; AID 504607;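 active = mean inhibition at 8 µM reaching about 37%, which flags the compound as non-specific, limit read from the data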;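 also: p53-null SaOS-2 cells with luciferase driven by a doxycycline-inducible promoter; compound on cells about two nights before reading with doxycycline added after day one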
# Starred values were filed as active, the others as inactive; · = no result shown.
SMILES,IMP-1 inhibitor,Mdm2 MdmX PPI,VIM-2 inhibitor,aSyn UTR inh,Jurkat NFkB inh,697 NFkB inh,Mdm2-MdmX conf,others
CCCC1Cc2c(sc(N)c2C#N)CO1 (configuration not stated),-4,10,-2,32,-2,15,·,
Cc1ccc(NC(=S)NCCC(c2ccccc2)c2ccccc2)c(C)c1,-2,61*,-3,8,9,16,4,
C1=Nc2c(Nc3ccccc3)ncnc2Oc2ccccc21,-3,24,-3,-12,-21,-18,·,
Cn1c(=O)[nH]c(=O)c2c1nc(Br)n2CCCSc1nc2ccccc2o1,-2,65*,-5,4,-1,9,56*,FLuc counter=98*
COc1ccccc1N1CCN(CCCn2c(=S)[nH]c3ccccc3c2=O)CC1,-3,-1,-3,-2,7,-8,·,
COc1ccc(CCN(C)C(=O)c2cc(-c3ccccc3)nc3ccc(C)cc23)cc1OC,-4,2,-3,-4,-23,1,·,
Cc1ccc(NS(=O)(=O)c2ccc(Cl)c(C(=O)Nc3ccccc3-c3nc4ccccc4[nH]3)c2)cc1C,-2,61*,-1,29,11,2,77*,FLuc counter=51*
Cn1c(=O)[nH]c(=O)c2c1nc(Br)n2CC(O)COc1ccc(Cl)cc1 (configuration not stated),-2,20,0,-8,1,-5,·,
Cc1nc2ccc(NC(=O)N3CCSCC3)cc2s1,-3,-5,0,-51,-31,-39,·,
NC(=O)c1sc2nc3c(c(-c4cccs4)c2c1N)CCCCC3,-3,85*,-3,42,33,4,88*,FLuc counter=53*
CCN(CC)CCNCc1cc(Cl)c(OCC(=O)Nc2ccccc2)c(OC)c1,-2,7,2,-22,-5,18,·,
CCCn1c(N)c(N(CCOC)C(=O)COC(=O)CSc2cc(C)c3ccccc3n2)c(=O)[nH]c1=O,·,20,·,21,9,3,·,
COc1ccccc1NC(=S)NCc1ccc2c(c1)cc(C)n2C,-3,31,-1,-29,-1,-9,·,
CC(CCc1ccc(O)cc1)NC(c1ccccc1)c1ccc(Cl)cc1 (configuration not stated),2,-1,0,23,-18,-19,·,
CCN(CC)C(=O)/C(=C/c1cccc([N+](=O)[O-])c1)NC(=O)c1ccco1,-3,7,-1,14,0,6,·,
CCc1cccc(NC(=O)C2CCN(c3ncnc4sc(C)c(C)c34)CC2)c1,·,17,·,·,2,-2,·,
COc1ccc(C(=O)N(C)CCCC2CCCC2)cc1OC1CCN(C(C)C)CC1,-2,55*,-2,-5,-12,-17,36,FLuc counter=72*
CCCCCCc1cc2cc(C(=O)Nc3cccc(OC)c3)c(=O)oc2cc1O,-1,95*,-2,63*,6,-17,4,
Cc1ccc(NC(=O)c2nc(S(=O)(=O)Cc3ccccc3C)ncc2Cl)cc1C,-3,100*,-1,39,21,-93,70*,FLuc counter=52*
Cc1nn(C(C)C(=O)NCc2ccco2)c(=O)c2nn(-c3ccccc3)c(C)c12 (configuration not stated),-2,11,-2,3,-1,-5,·,
Cc1cc2cc(CN(Cc3ccco3)S(=O)(=O)c3c(C)ccc4nsnc34)c(=O)[nH]c2cc1C,-1,61*,-3,89*,3,2,54*,FLuc counter=54*
O=C(CSc1nc2ccc(Cl)cc2[nH]1)N1CCN(C(=O)c2ccco2)CC1,2,3,1,22,3,-5,·,
CN(C)CCNc1nc2sc3c(c2c(=O)n1CCc1ccccc1)CCCCC3,0,76*,0,-87,17,7,26,
O=C(Nc1ccc2oc(-c3ccncc3)nc2c1)c1ccc([N+](=O)[O-])o1,1,56*,0,-118,44,-3,44*,FLuc counter=45*
CCN1C(=O)/C(=C/c2nc3ccccc3c(=O)n2-c2ccc(C)cc2)c2ccccc21,0,83*,2,-139,-22,-49,62*,FLuc counter=86*
SMILES,IMP-1 inhibitor,Mdm2 MdmX PPI,VIM-2 inhibitor,aSyn UTR inh,Jurkat NFkB inh,697 NFkB inh,Mdm2-MdmX conf,others
Cc1ccc2[nH]c3c(c2c1)CCCC3=O,0,29,2,13,-7,10,·,
CN(CC(=O)NNC(=O)Cc1ccccc1F)S(=O)(=O)c1ccc(Cl)cc1,·,13,·,8,-9,-29,·,
CSCCC(=O)N1CCN(CC(=O)N2CCCC2)CC1,-1,9,2,-17,17,13,·,
COc1ccccc1NS(=O)(=O)c1cccc(NC(=O)Nc2ccc(Cl)cc2)c1,-2,94*,-2,6,-5,-11,43*,FLuc counter=69*
Cc1c(/C=C2\NC(=O)NC2=O)c2ccccc2n1C,-3,1,0,10,8,-1,·,
Cc1nc(SCC(=O)NCC2CCCO2)c2cc(-c3ccccc3)sc2n1 (configuration not stated),·,71*,·,·,-9,-162,15,
COc1cccc(NC(=O)c2nc(S(C)(=O)=O)ncc2Cl)c1,-4,96*,1,-26,22,-21,83*,FLuc counter=60*
CC(C)c1ccc(NC(=O)C2CCN(c3ncnc4c3nc3n4CCCCC3)CC2)cc1,-1,72*,-1,40,-18,-57,30,
Cn1cc([N+](=O)[O-])c(C(=O)Nc2nccs2)n1,-1,57*,-3,-18,7,13,17,
C(=N\Nc1nncc2ccccc12)/c1ccccn1,6.5*,79*,1,98*,-17,-82,79*,FLuc counter=30
COc1cc(OC)cc(C(=O)NNC(=O)c2ccc3ccccc3n2)c1,·,55*,·,·,-8,-30,69*,FLuc counter=46*
O=[N+]([O-])c1cc([N+](=O)[O-])c2cc3ccccc3nc2c1,-2,82*,3,-176,14,-144,29,
COc1ccc(-c2nnc(Sc3nc4ccccc4o3)c3ccccc23)cc1,-2,66*,2,25,6,-10,42*,FLuc counter=68*
C/C(=N\NC(=O)C1CC1)c1ccc(Cl)c(Cl)c1,-1,-19,-1,-39,-12,8,·,
O=C1N/C(=C/c2ccc(N3CCOCC3)o2)C(=O)N1c1cccc(Cl)c1,-3,23,-2,-39,-10,-17,·,
COc1ccccc1NC(=O)Nc1ccnn1C1CCN(C(=O)c2cccnc2)CC1,-4,0,-2,-11,-3,-2,·,
COc1cccc(C(=O)N/N=C(/c2ccccc2)c2ccccn2)c1,-3,84*,-4,73*,27,-44,79*,FLuc counter=39*
